Screening data: PubChem, several laboratories
Only some compounds are listed: those with a hit (about 3.8% of all), similar ones and a draw of the others.
RGS4 act: RGS4 potentiators or activators, primary screen, cell-based, HEK293 M3R inducible RGS4, calcium flux | carbachol calcium flux Fluo4; active compounds read low | B-score at 10 µM | 0.92% of 310,000 active;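 active = B-score of the integrated calcium signal more than 4 SD below the library mean, with starting fluorescence not abnormally high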;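 also: negative B-score means reduced calcium response which marks RGS4 activation or potentiation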
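System: HEK293 FlpIn-TREx cells, stable M3R, doxycycline-inducible RGS4. Timing: overnight RGS4 induction, 30 min dye load 37 °C, 20 min compound RT. Also added: carbachol, ECmax concentration. Measured by: Fluo4 fluorescence kinetic imaging of calcium. Evaluation: integrated calcium ratio converted to B score.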
MrgX1 ag: agonists of human MrgX1 receptor, primary screen, HEK293 cells, Fluo-4 calcium flux; 0.44% of 310,000 active; B-score at 10 µM; Fluo-4 calcium fluorescence, agonist mode; active compounds read high; AID 588627, 2011;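 active = calcium response B-score plate-corrected fluorescence ratio at least 3 library SD, with starting fluorescence B-score inside 5 SD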
Target sequence (Q96LB2 whole entry, looked up): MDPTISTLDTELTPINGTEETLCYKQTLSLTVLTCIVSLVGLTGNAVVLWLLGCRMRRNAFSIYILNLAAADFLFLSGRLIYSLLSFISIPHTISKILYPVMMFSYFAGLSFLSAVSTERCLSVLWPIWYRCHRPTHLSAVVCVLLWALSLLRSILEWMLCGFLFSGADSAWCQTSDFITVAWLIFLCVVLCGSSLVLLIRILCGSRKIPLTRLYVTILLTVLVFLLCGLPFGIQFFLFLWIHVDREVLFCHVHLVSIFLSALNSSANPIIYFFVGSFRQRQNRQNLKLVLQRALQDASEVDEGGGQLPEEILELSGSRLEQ
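System: HEK293 cells stably expressing human MrgX1 receptor; Dosing: test compound in the initial addition of three; Schedule: overnight plating, then 30 min 37 °C plus 30 min room-temperature dye loading; Detection: kinetic calcium dye fluorescence, Fluo-4 NW; Controls: per-plate positive and negative controls for Z′ factor.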
RGS4 block: RGS4 inhibitors, primary screen, cell-based, HEK293 M3R inducible RGS4, calcium flux. AID 463165, 2010. B-score at 10 µM. Fluo-4 calcium flux; active compounds read high; triggered by carbachol at its EC20. Regulator of G-protein signaling 4 (Homo sapiens), P49798. 0.45% of 310,000 active;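 active = B-score, a plate-corrected calcium signal, over three deviations above library mean, with baseline fluorescence within five deviations of library mean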;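 also: RGS4 expression induced by doxycycline in cells with stable M3 receptor; B-score is computed from the integrated fluorescence ratio over baseline after carbachol; higher B-score means a larger calcium signal and so more RGS4 inhibition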
Target sequence (P49798 whole entry, looked up): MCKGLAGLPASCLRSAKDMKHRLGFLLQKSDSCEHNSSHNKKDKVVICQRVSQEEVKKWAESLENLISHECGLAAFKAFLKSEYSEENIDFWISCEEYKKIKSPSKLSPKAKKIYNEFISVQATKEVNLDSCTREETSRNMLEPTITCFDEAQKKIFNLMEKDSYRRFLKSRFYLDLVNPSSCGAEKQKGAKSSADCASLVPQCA
MrgX1 allo act: positive allosteric modulators of MrgX1, primary screen, HEK293 cells, Fluo-4 calcium flux; B-score at 10 µM; AID 588675, 2011; Mas-related G-protein coupled receptor member X1 (Homo sapiens), Q96LB2; 0.63% of 310,000 active; FDSS; active compounds read high;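 active = plate-corrected calcium response at least 3 library SD above typical, normal starting fluorescence, not activating the receptor alone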;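 also: compound read alongside a low EC10 to EC30 dose of BAM8-22 agonist; peak minus trough fluorescence over baseline measured at the second addition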
Lipid droplet: inhibitors of hepatocyte lipid droplet formation, primary screen, imaging, high-throughput imaging, BODIPY stain | AID 1656, 2009 | AML12 mouse hepatocytes, oleate lipid droplets | 0.4% of 240,000 active | inhibition, % at 6.5 µM;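 active = lipid droplet intensity inhibited by at least 50%, with more than 500 cells counted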
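Test system: AML12 mouse liver cells; schedule: overnight exposure; technique: high-content imaging of BODIPY-stained droplets and DAPI nuclei; read-out: % inhibition of corrected integrated BODIPY droplet signal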
MrgX1 antagonist: antagonists of human MrgX1 receptor, primary screen, HEK293 cells, Fluo-4 calcium flux | Mas-related G-protein coupled receptor member X1 (Homo sapiens), Q96LB2 | BAM8-22 antagonism; active compounds read low | B-score at 10 µM | 1.3% of 310,000 active;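 active = calcium-response B-score plate-corrected more than 3 library SD below zero, starting fluorescence within 5 deviations, no agonist response on first addition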;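 also: peak minus trough fluorescence over baseline after final BAM8-22 challenge near maximal dose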
Large screens that a line does not name were inactive; ! = not confirmed by another sample.

CC(C)CN(C(=O)COC(=O)COc1ccc2ccccc2c1)c1c(N)n(Cc2ccccc2)c(=O)[nH]c1=O	MrgX1 antagonist -6.4 (no result: Lipid droplet)
COc1ccc(Cl)cc1NC(=O)CN(C)C(=O)c1ccc(N2CCCCCC2)c([N+](=O)[O-])c1	MrgX1 antagonist -6.58 (no result: Lipid droplet)
O=C(O)Cc1sc(N/N=C\c2ccncc2)nc1-c1ccccc1	MrgX1 antagonist -5.8
O=C(OCCN1C(=O)c2cccc3c(N4CCOCC4)ccc(c23)C1=O)c1ccccc1Cl	RGS4 act -8.2
Cc1ccc(N(CC(=O)Nc2cccc(Cl)c2C)S(C)(=O)=O)cc1	none
COc1cc(C2C(C(C)=O)=C(O)C(=O)N2Cc2ccccc2)ccc1O (configuration not stated)	none
O=C(O)c1ccc(/C=N/Nc2ccc(C(F)(F)F)cn2)cc1	none (no result: MrgX1 ag, MrgX1 allo act, MrgX1 antagonist)
COc1ccc(C2=NOC(C(=O)NCCCN3CCOCC3)C2)cc1 (configuration not stated)	MrgX1 antagonist -5.1
O=C(CSc1nc(C2CC2)nc2c1cnn2-c1ccccc1)Nc1c[nH]c(=O)[nH]c1=O	none
COCCn1c(C)cc(C(=O)COC(=O)CNC(=O)c2ccccc2)c1C	MrgX1 antagonist -5.02
Cc1ccc(-c2cc(C(=O)Nc3ccccc3C)c3ccccc3n2)o1	MrgX1 antagonist -4.8
O=C(NN1C(=O)c2ccccc2NC1c1ccc([N+](=O)[O-])o1)c1ccc([N+](=O)[O-])cc1 (configuration not stated)	none
CC(=O)Nc1ccc(Cc2ccc3[nH]c(=O)cc(C)c3c2)cc1	none
Cc1nnc(N2C(=O)C(O)=C(C(=O)c3ccco3)C2c2ccc(C(C)(C)C)cc2)s1 (configuration not stated)	MrgX1 ag 27
CCN1C(=O)[C@@H]2Cc3c([nH]c4ccccc34)C(c3ccc(OC)cc3)N2C1=S (some centres not stated)	MrgX1 antagonist -4.5
CCN(CC(=O)Nc1cc(Cl)ccc1C)C(=O)CCS(=O)(=O)c1ccc(C)cc1	none (no result: Lipid droplet)
COc1ccc(CCNc2oc(COc3ccccc3Cl)nc2C#N)cc1OC	RGS4 act -7.3
COC(=O)c1sc(NC(=O)CCCn2nc([N+](=O)[O-])cc2C)c(C(=O)OC)c1C	MrgX1 antagonist -6.1
COc1cc(/C=C/C(=O)O)cc(S(=O)(=O)Nc2cccc(SC)c2)c1OC	MrgX1 antagonist -6.31
N#CC1=C(N)SC(N)=C(C#N)C1Cc1ccccc1	none (no result: Lipid droplet)
NC(=O)c1ccc(N2CCCCCC2)c([N+](=O)[O-])c1	MrgX1 antagonist -5.65
c1ccc(CCC2CCCCN2Cc2cn[nH]c2-c2cc3ccccc3o2)nc1 (configuration not stated)	none
Cc1ccc(CN2C(=O)/C(=C\c3ccc(C(=O)NCc4cccnc4)cc3)Oc3ccccc32)cc1	MrgX1 antagonist -4.6
Cc1cccc(-n2c(C)nc3c(cnn3-c3ccc(F)cc3)c2=O)c1	none (no result: Lipid droplet)
CC(/C=N/n1c(-c2ccccc2)n[nH]c1=S)=C\c1ccco1	RGS4 act -7.2
Cc1cc(Nc2ccc(F)cc2)nc(N)n1	none (no result: Lipid droplet)
O=C(Nc1ccccc1F)C1COc2ccccc2O1 (configuration not stated)	none (no result: Lipid droplet)
COc1cc(C=C2C(=O)OC(c3ccccc3)OC2=O)cc(Br)c1O (configuration not stated)	none
Nn1c(SCc2ccccc2)nnc1-c1ccco1	MrgX1 antagonist -5.7
Cn1cccc1C(=O)/C(C#N)=C/c1ccc(F)cc1	MrgX1 ag 35 (no result: Lipid droplet)
CCOc1ccc(OCC)c(NC(=O)CSCC(=O)O)c1	none (no result: Lipid droplet)
C/C(=N\NC(=O)c1cccnc1)c1cc2ccccc2o1	MrgX1 antagonist -7.6
CN(C)c1ccc(/C=C(/C#N)C(=O)NCc2ccccc2)o1	MrgX1 antagonist -4.9
CC(C)[C@H](NC(=O)[C@H](CCCN=C(N)N)NC(=O)NC(Cc1ccccc1)C(=O)O)C(=O)NC(C=O)CCCN=C(N)N (some centres not stated)	MrgX1 ag 46
O=C(COC(=O)c1ccc2ccccc2c1)Nc1ncc(C(F)(F)F)cc1Cl	none
COCCOC(=O)/C(=C\c1cc(C(C)(C)C)c(O)c(C(C)(C)C)c1)C(C)=O	MrgX1 allo act 6.6
CC(C)(C)OC(=O)NCCCC[C@@H](C(=O)NCCCCCCCCCCC(=O)N1CCN(C(=O)OC(C)(C)C)CC1)n1cc(CCO)nn1	none (no result: RGS4 act, RGS4 block, Lipid droplet)
Cc1cccc(C)c1NC(=O)CN(C)C(=O)C(c1ccccc1)c1ccccc1	none
CCOC(=O)SC1=N/C(=C\c2ccc(N(C)C)cc2)C(=O)S1	MrgX1 allo act 7.8
O=C1CCCc2oc3c(cc(NS(=O)(=O)c4ccc5c6c(cccc46)C(=O)N5)c4ccccc43)c21	MrgX1 allo act 7
O=C(/C=C/c1ccco1)NC(=S)Nc1ccccc1	MrgX1 allo act 12.9
COc1ccc(-c2csc(NC(=O)CSCc3c(C)noc3C)n2)c(OC)c1	none (no result: Lipid droplet)
CC(NC(=O)COc1ccc(-c2nnco2)cc1)c1ccc(Cl)cc1Cl (configuration not stated)	none
O=[N+]([O-])c1cnc(Sc2ccncn2)s1	RGS4 act -9.78
CCc1cccc2c(C(=O)COC(=O)c3nn(C)c(=O)c4ccccc34)c[nH]c12	RGS4 act -7.3
CCN(CC(=O)Nc1c(F)cccc1F)C(=O)c1cc(S(=O)(=O)N(CC)CC)ccc1N1CCCCC1	none
COc1ccc(O[C@H]2C=C[C@@H](c3ccccc3)O[C@@H]2CO/N=C(\C)CCC(=O)OC[C@H]2O[C@H](c3ccccc3)C=C[C@@H]2Oc2ccc(OC)cc2)cc1	MrgX1 antagonist -7.2
Cc1ccccc1CN(CC(=O)Nc1cccc([N+](=O)[O-])c1)S(=O)(=O)c1ccc(Cl)cc1	RGS4 act -7.2
CCOc1cc(/C=N/NC(=O)CN2CCOCC2)ccc1OCc1ccccc1	none
CCCC[C@@H]1C[C@H]1[C@@H](NC(=O)c1ccccc1)c1ccccc1C(F)(F)F	none
C=CCNc1oc(-c2cccs2)nc1S(=O)(=O)c1ccccc1	none
COc1ccc(C2=NOC(C(=O)NCCN3CCOCC3)C2)cc1 (configuration not stated)	none (no result: Lipid droplet)
CCOc1ccc(NC(=O)CN(C)C(=O)c2cn(-c3ccc(F)cc3)nc2-c2cccc(OC)c2)cc1OCC	RGS4 act -7.2 (no result: Lipid droplet)
c1ccc2c(c1)CCN(c1ncnc3c1[nH]c1ccccc13)C2	MrgX1 antagonist -8.2
COc1ccc(C(=O)NCC(=O)OCC(=O)Nc2cc([N+](=O)[O-])ccc2F)cc1	none
Cc1ccc(C)c(C(=O)COC(=O)CCCC(=O)Nc2cc(C(F)(F)F)ccc2Cl)c1	MrgX1 antagonist -7
